Results: ChEMBL document CHEMBL3102750 (J Med Chem, 2013)

Key:
Plasma [1] = assay: Fraction unbound in human plasma at 5 uM after 4 hrs by equilibrium dialysis method; format: ADME, cell-free
How it was run: (§1)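 Fraction unbound determined in plasma from rat, cynomolgus monkey and human.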

Cynomolgus monkey [2] = assay: Elimination half life in cynomolgus monkey at 1 mg/kg, iv; format: ADME, organism-based, Macaca fascicularis; design: dose 1 mg/kg, route intravenous; details: in vivo
[3] = Cmax in po dosed Sprague-Dawley rat; format: ADME, organism-based; design: route oral; details: in vivo
Cynomolgus monkey [4] = assay: Volume of distribution at steady state in cynomolgus monkey at 1 mg/kg, iv; format: ADME, organism-based, Macaca fascicularis; design: dose 1 mg/kg, route intravenous; details: in vivo
[5] = biological target: Cannabinoid receptor 1 (Homo sapiens) (UniProt P21554); assay: Binding affinity to human CB1 receptor at 10 uM by radioligand binding assay relative to control
Cannabinoid receptor 1 (Homo sapiens), sequence (P21554 whole entry): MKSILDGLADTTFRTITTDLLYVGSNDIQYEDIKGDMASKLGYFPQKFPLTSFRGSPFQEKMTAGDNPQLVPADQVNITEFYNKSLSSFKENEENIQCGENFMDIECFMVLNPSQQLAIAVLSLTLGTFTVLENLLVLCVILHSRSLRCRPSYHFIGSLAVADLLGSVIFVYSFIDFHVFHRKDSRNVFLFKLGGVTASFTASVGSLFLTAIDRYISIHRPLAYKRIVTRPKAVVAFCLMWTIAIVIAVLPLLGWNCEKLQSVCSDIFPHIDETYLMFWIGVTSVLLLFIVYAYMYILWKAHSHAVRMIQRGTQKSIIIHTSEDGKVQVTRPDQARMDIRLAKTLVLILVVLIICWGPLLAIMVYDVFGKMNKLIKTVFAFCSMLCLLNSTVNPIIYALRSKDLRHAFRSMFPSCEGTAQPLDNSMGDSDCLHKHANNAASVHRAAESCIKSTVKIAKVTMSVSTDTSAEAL

[6] = Plasma clearance in Sprague-Dawley rat at 1 mg/kg, iv; format: ADME, organism-based; design: dose 1 mg/kg, route intravenous
[7] = Oral bioavailability in Sprague-Dawley rat; format: ADME, organism-based; details: in vivo
Cytochrome P450 2D6 = Cytochrome P450 2D6 (Homo sapiens, UniProt P10635); assay: Inhibition of CYP2D6 in human liver microsomes using dextromethorphan as substrate preincubated for 15 mins followed by NADPH addition measured after 8 mins by LC/MS/MS analysis; format: ADME
Cytochrome P450 2D6, sequence (P10635 whole entry): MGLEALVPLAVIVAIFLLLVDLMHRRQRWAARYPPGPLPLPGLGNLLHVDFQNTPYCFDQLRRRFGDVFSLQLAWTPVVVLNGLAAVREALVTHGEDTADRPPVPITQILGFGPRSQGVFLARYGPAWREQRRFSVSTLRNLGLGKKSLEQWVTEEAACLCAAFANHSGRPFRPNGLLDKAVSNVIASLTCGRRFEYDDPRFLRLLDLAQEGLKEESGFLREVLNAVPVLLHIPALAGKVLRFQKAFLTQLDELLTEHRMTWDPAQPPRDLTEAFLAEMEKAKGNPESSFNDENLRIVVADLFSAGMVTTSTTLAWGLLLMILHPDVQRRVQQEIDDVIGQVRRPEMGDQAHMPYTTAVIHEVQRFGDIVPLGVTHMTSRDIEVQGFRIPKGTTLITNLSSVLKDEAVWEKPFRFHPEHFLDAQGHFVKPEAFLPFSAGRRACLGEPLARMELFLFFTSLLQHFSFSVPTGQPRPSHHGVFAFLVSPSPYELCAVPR

[8] = biological target: T1, Muscarinic acetylcholine receptor M1 (Homo sapiens, UniProt P11229); assay: Negative allosteric modulation of human muscarinic acetylcholine receptor M1 expressed in CHO cells assessed as inhibition of acetylcholine-induced calcium mobilization incubated for 150 secs prior to acetylcholine induction by Fluo-4 AM staining-based fluorescence assay; format: functional, cell-based
T1 sequence (P11229 whole entry): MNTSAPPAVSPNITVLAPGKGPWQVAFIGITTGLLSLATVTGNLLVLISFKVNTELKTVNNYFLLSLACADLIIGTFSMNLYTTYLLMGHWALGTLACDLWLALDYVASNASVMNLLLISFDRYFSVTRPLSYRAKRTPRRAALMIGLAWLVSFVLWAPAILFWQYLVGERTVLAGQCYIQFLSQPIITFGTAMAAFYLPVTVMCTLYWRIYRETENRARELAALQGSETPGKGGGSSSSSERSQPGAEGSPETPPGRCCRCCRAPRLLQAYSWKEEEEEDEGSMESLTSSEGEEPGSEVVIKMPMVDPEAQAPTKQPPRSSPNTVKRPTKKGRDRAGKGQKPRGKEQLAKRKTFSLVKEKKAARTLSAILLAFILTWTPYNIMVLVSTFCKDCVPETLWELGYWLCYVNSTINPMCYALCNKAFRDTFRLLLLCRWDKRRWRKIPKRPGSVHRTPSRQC

Cytochrome P450 3A4 = Cytochrome P450 3A4 (Homo sapiens, UniProt P08684); assay: Inhibition of CYP3A4 in human liver microsomes using midazolam as substrate preincubated for 15 mins followed by NADPH addition measured after 8 mins by LC/MS/MS analysis; format: ADME
Cytochrome P450 3A4, sequence (P08684 whole entry): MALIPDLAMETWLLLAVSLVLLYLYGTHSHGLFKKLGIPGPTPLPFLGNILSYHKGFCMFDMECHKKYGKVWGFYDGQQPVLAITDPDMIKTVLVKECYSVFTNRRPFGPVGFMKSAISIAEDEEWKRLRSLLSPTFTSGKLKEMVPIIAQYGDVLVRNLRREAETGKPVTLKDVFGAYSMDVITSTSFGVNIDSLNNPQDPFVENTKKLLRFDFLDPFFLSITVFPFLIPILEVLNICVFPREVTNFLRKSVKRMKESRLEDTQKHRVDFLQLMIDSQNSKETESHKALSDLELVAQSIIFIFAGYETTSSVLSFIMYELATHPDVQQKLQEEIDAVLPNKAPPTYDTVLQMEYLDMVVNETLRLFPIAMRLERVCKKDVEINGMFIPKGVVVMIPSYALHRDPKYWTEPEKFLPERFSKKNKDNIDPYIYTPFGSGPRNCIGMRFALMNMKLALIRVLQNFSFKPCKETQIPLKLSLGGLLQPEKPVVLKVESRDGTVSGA

[9] = Ratio of brain to plasma partition coefficient in Sprague-Dawley rat at 10 mg/kg, po measured at 1 hr; format: ADME, organism-based; design: dose 10 mg/kg, route oral
How it was run: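 Oral CNS distribution study in male Sprague-Dawley rats (n=2), 10 mg/kg; brain and plasma sampled one hour post-dose. Total (Kp) and unbound (Kp,uu) brain-plasma partition coefficients calculated, with unbound fractions from plasma and brain homogenate binding.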

Plasma [10] = assay: Fraction unbound in cynomolgus monkey plasma at 5 uM after 4 hrs by equilibrium dialysis method; format: ADME, cell-free, Macaca fascicularis; how it was run: as §1
[11] = Elimination half life in Sprague-Dawley rat at 1 mg/kg, iv; format: ADME, organism-based; design: dose 1 mg/kg, route intravenous; details: in vivo, read-out: beta t1/2 (converted)
[12] = Tmax in po dosed Sprague-Dawley rat; format: ADME, organism-based; details: in vivo
Cytochrome P450 2C9 = Cytochrome P450 2C9 (Homo sapiens, UniProt P11712); assay: Inhibition of CYP2C9 in human liver microsomes using diclofenac as substrate preincubated for 15 mins followed by NADPH addition measured after 8 mins by LC/MS/MS analysis; format: ADME
Cytochrome P450 2C9, sequence (P11712 whole entry): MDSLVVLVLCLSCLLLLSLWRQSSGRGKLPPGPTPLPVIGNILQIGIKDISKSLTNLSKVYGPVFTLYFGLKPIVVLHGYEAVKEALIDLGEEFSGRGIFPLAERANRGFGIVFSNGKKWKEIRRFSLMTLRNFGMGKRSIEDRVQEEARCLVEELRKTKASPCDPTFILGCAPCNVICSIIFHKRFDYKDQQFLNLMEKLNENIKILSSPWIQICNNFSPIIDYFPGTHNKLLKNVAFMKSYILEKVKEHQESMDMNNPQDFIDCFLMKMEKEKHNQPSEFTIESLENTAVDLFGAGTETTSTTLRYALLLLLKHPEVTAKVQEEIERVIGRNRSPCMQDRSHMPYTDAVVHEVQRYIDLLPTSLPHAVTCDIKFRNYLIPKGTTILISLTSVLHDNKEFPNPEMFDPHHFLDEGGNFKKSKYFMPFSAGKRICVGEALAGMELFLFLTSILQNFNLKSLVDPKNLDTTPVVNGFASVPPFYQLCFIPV

Rattus norvegicus = assay: Volume of distribution at steady state in Sprague-Dawley rat at 1 mg/kg, iv; format: ADME, organism-based; design: dose 1 mg/kg, route intravenous; details: in vivo
[13] = Fraction unbound in Sprague-Dawley rat brain at 5 uM after 4 hrs by equilibrium dialysis method; format: ADME, tissue-based
How it was run: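 Nonspecific binding measured in rat brain homogenate to give unbound fraction in brain (fu,br).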

[14] = biological target: T2, Muscarinic acetylcholine receptor M5 (Homo sapiens, UniProt P08912); assay: Negative allosteric modulation of human muscarinic acetylcholine receptor M5 expressed in CHO cells assessed as inhibition of acetylcholine-induced calcium mobilization incubated for 150 secs prior to acetylcholine induction by Fluo-4 AM staining-based fluorescence assay; format: functional, cell-based
T2 sequence (P08912 whole entry): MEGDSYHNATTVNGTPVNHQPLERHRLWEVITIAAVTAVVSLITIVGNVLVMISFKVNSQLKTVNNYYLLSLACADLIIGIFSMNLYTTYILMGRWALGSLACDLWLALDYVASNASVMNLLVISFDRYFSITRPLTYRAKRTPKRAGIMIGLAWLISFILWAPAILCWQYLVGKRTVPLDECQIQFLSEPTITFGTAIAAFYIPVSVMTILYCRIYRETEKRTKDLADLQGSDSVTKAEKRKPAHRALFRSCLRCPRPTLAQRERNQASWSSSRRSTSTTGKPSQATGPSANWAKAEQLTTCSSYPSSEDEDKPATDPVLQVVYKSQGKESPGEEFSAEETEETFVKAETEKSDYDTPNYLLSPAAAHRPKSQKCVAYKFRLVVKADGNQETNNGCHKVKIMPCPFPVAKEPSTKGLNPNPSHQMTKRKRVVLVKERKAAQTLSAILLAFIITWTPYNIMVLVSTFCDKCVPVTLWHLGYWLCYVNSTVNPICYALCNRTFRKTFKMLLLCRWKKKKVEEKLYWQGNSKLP

[15] = biological target: T3, Muscarinic acetylcholine receptor M5 (Rattus norvegicus, UniProt P08911); assay: Negative allosteric modulation of rat muscarinic acetylcholine receptor M5 expressed in CHO cells assessed as inhibition of acetylcholine-induced calcium mobilization incubated for 150 secs prior to acetylcholine induction by Fluo-4 AM staining-based fluorescence assay; format: functional, cell-based
T3 sequence (P08911 whole entry): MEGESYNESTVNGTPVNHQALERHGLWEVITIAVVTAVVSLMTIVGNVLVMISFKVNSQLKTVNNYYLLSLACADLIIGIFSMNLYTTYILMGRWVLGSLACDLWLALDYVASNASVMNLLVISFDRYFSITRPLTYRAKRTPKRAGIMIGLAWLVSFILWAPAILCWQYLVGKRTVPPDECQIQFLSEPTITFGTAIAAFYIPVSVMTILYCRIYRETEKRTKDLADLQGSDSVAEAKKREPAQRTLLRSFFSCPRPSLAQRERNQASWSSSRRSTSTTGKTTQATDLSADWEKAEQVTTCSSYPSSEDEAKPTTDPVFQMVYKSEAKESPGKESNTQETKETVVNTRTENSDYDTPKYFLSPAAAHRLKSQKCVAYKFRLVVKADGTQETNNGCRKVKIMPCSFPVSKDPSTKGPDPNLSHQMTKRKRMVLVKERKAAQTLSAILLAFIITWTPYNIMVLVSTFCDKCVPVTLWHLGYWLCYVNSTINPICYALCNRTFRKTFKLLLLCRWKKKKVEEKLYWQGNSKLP

[16] = biological target: T4, Muscarinic acetylcholine receptor M5 (Homo sapiens) (UniProt P08912); assay: Negative allosteric modulation of human muscarinic acetylcholine receptor M5 expressed in CHO cells assessed as reduction of acetylcholine-induced calcium mobilization at 10 uM incubated for 150 secs prior to acetylcholine induction by Fluo-4 AM staining-based fluorescence assay relative to control; format: functional, cell-based; design: scale not given: the % may be the effect or the level left
T4 sequence (whole entry): T2 sequence (P08912 whole entry)

| Fu (Plasma [1]) | beta t1/2 (Cynomolgus monkey [2]) [h] | Cmax [3] [nM] | Vdss (Cynomolgus monkey [4]) [L/kg] | inhibition [5] [%] | clearance [6] [mL/min/kg] | bioavailability [7] [%] | IC50 (Cytochrome P450 2D6) [µM] | IC50 [8] [µM] | IC50 (Cytochrome P450 3A4) [µM] | BPR [9] | Fu (Plasma [10]) | half-life [11] [h] | Tmax [12] [h] | IC50 (Cytochrome P450 2C9) [µM] | Vdss (Rattus norvegicus) [L/kg] | Fu [13] | IC50 [14] [µM] | IC50 [15] [µM] | Activity [16] [%] | SMILES |
| --- | --- | --- | --- | --- | --- | --- | --- | --- | --- | --- | --- | --- | --- | --- | --- | --- | --- | --- | --- | --- |
| 0.013 | 10 | 1400 | 1.9 | 66 | 2.5 | 80 | 26 | > 30 | 16 | 1.8 | 0.001 | 80 | 7 | 7.4 | 16 | 0.003 | – | – | – | O=C(c1ccc(F)c(F)c1)N1CCN2C(=O)c3ccccc3[C@@]12c1ccc(Cl)cc1 |
| – | – | – | – | – | – | – | – | > 30 | – | – | – | – | – | – | – | – | 1.05 | 2.1 | 0 | O=C(c1ccc(F)c(F)c1)N1CCN2C(=O)c3ccccc3C12c1ccccc1 (stereo unspecified) |
